In the library only some 11% were active in any assay of this set; here they are far more common.
M1 antagonist: blocks the rat M1 muscarinic receptor response to acetylcholine. 64,000 tested, 3.4% active. CHO-M1 cells, Fluo-4 calcium, ACh EC80 antagonist mode; active compounds read low. AID 628. B-score at 10 µM;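 active means calcium fluorescence response, raw or row-and-column corrected B-score, differing from the plate sample mean either way at a set confidence level, mostly lower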
mHtt clearance: compounds clearing mutant huntingtin protein; HeLa Exon1htt(103Q)mCFP, aggregate imaging; zero = plate's median compound well; AID 853; inhibition, % at 1.5 µM; 47,000 tested, 0.42% active;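 active means inhibition of aggregate fluorescence above about 70%, also judged a hit by eye on the cell image, limit read from the data, passing the limit was not always enough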;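 further: cells exposed to compound for three days before fixation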
SF-1 act: activates the human nuclear receptor SF-1 | Q13285 | AID 522 | activation, % at 10 µM | 65,000 tested, 1.9% active | CHO-K1 Gal4-SF-1 LBD luciferase reporter; % increase over DMSO SF-1-specific signal;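 active means activation above the mean activation of all tested compounds plus 3 SD, cut at about 50% in these data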
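Test system: CHO-K1 cells with Gal4–hSF-1 LBD chimera plus Gal4-driven luciferase; Input: 4,000 cells/well; Compound: 10 µM only; Times: 20 h compound treatment, 37 °C; Measured by: steady-glow luciferase luminescence, read after 15 min reagent incubation; Measure: percent activation versus DMSO; Control set: DMSO and mock-transfected background; Replicates: one test per compound.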
M1 ag: M1 muscarinic receptor agonism; CHO-M1 cells, Fluo-4 calcium fluorescence, agonist mode; active compounds read high; B-score at 10 µM; 64,000 tested, 3% active;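 active means fluorescence rise, raw or as B-score row- and column-corrected plate score, outside the 99.7% band of its plate's samples, either direction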
RORA act: RORA (human) activation | activation, % at 10 µM | 65,000 tested, 1.5% active | AID 560 | P35398 | CHO-K1 Gal4-RORA LBD luciferase reporter, luminescence; percent increase over mock-subtracted basal signal;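 active means activation above the mean of all tested compounds plus 3 SD, cut at about 49% in these data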;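 further: 0% = DMSO-treated RORA cells and 100% = added signal equal to DMSO minus mock-transfected cells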
Target sequence (P35398 whole entry, looked up, the tested form may be a part): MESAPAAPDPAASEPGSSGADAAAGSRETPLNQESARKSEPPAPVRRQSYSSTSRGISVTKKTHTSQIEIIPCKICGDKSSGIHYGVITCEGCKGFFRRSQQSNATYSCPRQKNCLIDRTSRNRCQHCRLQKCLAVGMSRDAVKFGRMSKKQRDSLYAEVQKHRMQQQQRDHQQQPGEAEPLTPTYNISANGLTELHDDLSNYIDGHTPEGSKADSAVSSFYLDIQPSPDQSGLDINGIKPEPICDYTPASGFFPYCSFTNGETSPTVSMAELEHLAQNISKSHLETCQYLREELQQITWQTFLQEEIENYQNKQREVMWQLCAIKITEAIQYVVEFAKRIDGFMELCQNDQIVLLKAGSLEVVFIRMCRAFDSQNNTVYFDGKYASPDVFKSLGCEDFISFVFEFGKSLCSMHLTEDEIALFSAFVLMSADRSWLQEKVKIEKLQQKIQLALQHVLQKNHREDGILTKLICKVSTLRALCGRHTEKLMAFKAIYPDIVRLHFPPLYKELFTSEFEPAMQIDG
D1 mod: allosteric modulators of human D1 dopamine receptor; P21728; HEK293 D1, CRE-luciferase, dopamine EC30 potentiation; actives deviate in either direction; B-score at 10 µM; 58,000 tested, 5.9% active; AID 641;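 active means luminescence count or its row- and column-corrected plate score outside the 99.7% band of the plate's sample wells, on either side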
D1 PAM confirm: D1 receptor (human) allosteric modulation, confirmed. HEK293 D1 CRE-luciferase, dopamine EC30 potentiation; active compounds read high. luminescence at 10 µM. shares compounds with D1 mod. 2,200 tested, 88% active;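 active means luminescence in either of two replicates above the same-plate mean plus 3 SD of the low-dose dopamine control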
D1 ag no DA: secondary test of D1 modulators: activity without dopamine. AID 646. 1,900 tested, 0.8% active. shares compounds with D1 mod. luminescence at 10 µM. HEK293 D1 CRE-luciferase, luminescence, no dopamine; active compounds read high; in the data active means luminescence above about 3900
Isoprot counter: isoproterenol response counter-screen activity for D1 modulators; shares compounds with D1 mod; HEK293 D1 CRE-luciferase, isoproterenol EC30 counter-screen; calls only at 10 µM; 2,200 tested, 63% active;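 active means luminescence in either replicate above plate mean of wells with a partly effective reference agonist dose plus 3 SD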;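 further: isoproterenol raises cAMP through native beta-adrenoceptor Gs so signal bypasses D1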
Active calls of the source: *.

Screening Cc1cc(C)n(-c2cc(-c3ccccc3)nc(C)n2)n1 returned M1 antagonist 0.17, mHtt clearance -54, SF-1 act -10, M1 ag 1.8, RORA act -5 and D1 mod 0.81.
For CC(C)CCSc1nc2c(c(=O)[nH]c(=O)n2C)n1CCc1ccccc1 the results were M1 antagonist -0.0065, mHtt clearance 0, SF-1 act -16, M1 ag -0.00027, RORA act 2, D1 mod 2.6*, D1 PAM confirm 15840*, D1 ag no DA 1540 and Isoprot counter active.
Cc1nc2c(-c3ccc(F)cc3)c(C)nn2c(C)c1CCC(=O)N1CCN(c2ccc(F)cc2)CC1 was read as mHtt clearance 19.
Screening COc1cccc(OC)c1OCC(C)CNCC1CCCO1 (stereo unspecified) returned M1 antagonist -0.66, SF-1 act -2, M1 ag -0.41 and RORA act 13.
`Cc1ccc(-n2c(=O)cc(N3CC(C)CC(C)C3)[nH]c2=O)cc1` (stereo unspecified) gave M1 antagonist 0.5, SF-1 act -5, M1 ag -0.0052, RORA act 1, D1 mod 3.6*, D1 PAM confirm 3236*, D1 ag no DA 1556 and Isoprot counter inactive.
`COc1nc(N2CCCC2)nc(-n2cc(-c3ccccc3)nn2)n1` gave M1 antagonist 0.22, SF-1 act 0, M1 ag 0.7, RORA act -25 and D1 mod -0.035.
`CC(C)(C)C(=O)/C(C#N)=c1\s/c(=C\c2ccncc2)c(=O)n1CCCN1CCOCC1` gave M1 antagonist 1.1, SF-1 act -2, M1 ag 0.29, RORA act 7 and D1 mod -0.46.
`O=C(Nc1ccccc1C(=O)NCc1ccco1)c1ccccc1` gave M1 antagonist -0.65, mHtt clearance 3, SF-1 act 2, M1 ag 0.93, RORA act 3, D1 mod 5.3*, D1 PAM confirm 10828* and Isoprot counter active.
`CCOc1ccc(-c2noc(-c3ccncc3)n2)cc1OCC` gave M1 antagonist -0.56, SF-1 act 18, M1 ag -1.3, RORA act -10, D1 mod 11*, D1 ag no DA 1596 and Isoprot counter active.
`COc1ccc(S(=O)(=O)Nc2ccc3c(c2)OCO3)cc1OC` gave M1 antagonist 0.37, SF-1 act 4, M1 ag 0.37, RORA act -12, D1 mod 3.1*, D1 PAM confirm 9304*, D1 ag no DA 1612 and Isoprot counter inactive.
For CCOC(=O)c1[nH]c2ccc(OC)cc2c1NC(=O)CN1CCSCC1 the results were M1 antagonist 0.37, mHtt clearance -8, SF-1 act -16, M1 ag -0.038, RORA act 15, D1 mod 2.3*, D1 PAM confirm 6220*, D1 ag no DA 1352 and Isoprot counter active.
COc1ccc(C2CC(=O)c3cnc(NC(=O)c4ccccc4OC)nc3C2)c(OC)c1 (stereo unspecified) was read as M1 antagonist 1.3, SF-1 act -12, M1 ag 2.9, RORA act -4, D1 mod 6.5*, D1 PAM confirm 15748*, D1 ag no DA 1700 and Isoprot counter active.
For O=C(NCc1ccc2c(c1)OCO2)c1ccc(=O)[nH]c1 the results were mHtt clearance 18.
For Cc1ccc(SC(C)C(=O)NCc2cccnc2)cc1 (stereo unspecified) the results were mHtt clearance -36.
